In ChEMBL document CHEMBL3286113, “New potent antibacterial oxazolidinone (MRX-I) with an improved class safety profile” (J Med Chem, 2014):
Values after ≈ are worked out from the molar mass of the structure shown.

Tests used:
[1] = Tmax in fasted human at 600 mg, po administered as single dose; format: ADME, organism-based; settings: in vivo
In short: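 Randomized single-dose, three-period Latin-square crossover in 12 healthy volunteers (six per gender), fasting. Single oral doses of 300, 600 and 900 mg were separated by a 1-week washout. PK parameters were derived by noncompartmental analysis.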

[2] = AUC (0 to infinity) in fasted human at 900 mg, po administered as single dose; format: ADME, organism-based; design: dose 900 mg, route oral, time infinity; settings: plasma
In short: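 Single-dose, three-period Latin-square crossover in 12 healthy volunteers (6 of each gender). Each received single oral 300, 600 and 900 mg doses under fasting conditions, with a 1-week washout between doses. PK parameters, including AUC0−inf, came from a noncompartmental model.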

[3] = Cmax in human at 900 mg, po administered as single dose at 30 mins post fat meal; format: ADME, organism-based; design: dose 900 mg, route oral; settings: in vivo
In short: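 Crossover study in 12 subjects (six of each sex). Each got a single oral 900 mg dose either fasted or 30 min after a fat-containing meal.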

[4] = Cmax in human at 600 mg, po administered as single dose with meal measured on day 15; format: ADME, organism-based; design: dose 600 mg, route oral; settings: in vivo
In short: (§1)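 Randomized, double-blind, placebo-controlled multiple-dose study in 32 healthy subjects, half male and half female. Each dose was taken with a meal, at 600 or 800 mg, 28 doses over 15 days. A single dose on days 1 and 15 gave full PK; BID (Q12h) dosing ran on days 2–14.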

[5] = AUC (0 to 24 hrs) in human at 600 mg, po administered as single dose with meal measured on day 15; format: ADME, organism-based; design: time < 24 hr, dose 600 mg, route oral; settings: plasma
In short: (§2)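 Randomized, double-blind, placebo-controlled multiple-dose study in 32 healthy subjects (half male, half female). Subjects took 28 oral doses of 600 or 800 mg over 15 days, each with a meal. A single dose was given on days 1 and 15 for full PK, and doses were given Q12h from day 2 to day 14. AUC0−24 was measured on days 1 and 15.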

[6] = Cmax in human at 800 mg, po administered as single dose with meal measured on day 1; format: ADME, organism-based; design: dose 800 mg, route oral; settings: in vivo; in short: as §1
[7] = Tmax in human at 800 mg, po administered as single dose with meal measured on day 1; format: ADME, organism-based; settings: in vivo
In short: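 Randomized, double-blind, placebo-controlled multiple-dose study in 32 healthy subjects, half male and half female. Dosing was 600 or 800 mg orally with a meal, 28 doses over 15 days. A single dose was given on days 1 and 15 for full PK, with Q12h (BID) dosing on days 2−14.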

[8] = AUC (0 to 24 hrs) in human at 800 mg, po administered as single dose with meal measured on day 15; format: ADME, organism-based; design: dose 800 mg, time < 24 hr, route oral; settings: plasma; in short: as §2
Rattus norvegicus [9] = assay: Toxicity in female rat assessed as effect on lymphocyte count at 20 mg/kg/day, po bid administered for 4 weeks (reference value: 74.8%); format: organism-based; design: route oral; settings: in vivo, 672 h
Rattus norvegicus [10] = assay: Toxicity in female rat assessed as effect on lymphocyte count at 100 mg/kg/day, po bid administered for 4 weeks (reference value: 74.8%); format: organism-based; design: route oral; settings: in vivo, 672 h
Rattus norvegicus [11] = assay: Toxicity in female rat assessed as effect on hemoglobin level at 200 to 300 mg/kg/day, po bid administered for 4 weeks (reference value: 141.8 g/L); format: organism-based; design: route oral; settings: in vivo, 672 h
Rattus norvegicus [12] = assay: Toxicity in female rat assessed as effect on hematocrit level at 200 to 300 mg/kg/day, po bid administered for 4 weeks (reference value: 39.08%); format: organism-based; design: route oral; settings: in vivo, 672 h
[13] = system: Staphylococcus epidermidis; assay: Antibacterial activity against methicillin-resistant Staphylococcus epidermidis; format: functional
Enterococcus faecalis = assay: Bacteriostatic activity against vancomycin-sensitive Enterococcus faecalis; format: functional
Streptococcus pneumoniae [14] = assay: Bactericidal activity against penicillin-sensitive Streptococcus pneumoniae; format: functional
Streptococcus pyogenes [15] = assay: Antibacterial activity against Streptococcus pyogenes; format: functional
Staphylococcus aureus [16] = assay: Potency index, ratio of linezolid MIC90 to compound MIC90 for methicillin-resistant Staphylococcus aureus; format: functional
Staphylococcus aureus [17] = assay: Antibacterial activity against Staphylococcus aureus measured after 7 serial passages; format: functional
Streptococcus pneumoniae [18] = assay: Antibacterial activity against penicillin intermediate-sensitive Streptococcus pneumoniae ATCC 49619 clinical isolate; format: functional
Streptococcus pyogenes [19] = assay: Antibacterial activity against Streptococcus pyogenes isolate 556; format: functional
Staphylococcus aureus [20] = assay: Antibacterial activity against methicillin-resistant Staphylococcus aureus isolate 0605 in po dosed mouse systemic infection model; format: functional; settings: isolate 0605, po
Streptococcus pneumoniae [21] = assay: Antibacterial activity against penicillin intermediate-sensitive Streptococcus pneumoniae ATCC 49619 clinical isolate in po dosed mouse systemic infection model; format: functional; settings: ATCC 49619, po
Streptococcus pyogenes [22] = assay: Antibacterial activity against Streptococcus pyogenes isolate 556 in po dosed mouse systemic infection model; format: functional; settings: isolate 556, po
Staphylococcus aureus [23] = assay: Antibacterial activity against methicillin-sensitive Staphylococcus aureus ATCC 29213 in mouse thigh infection model assessed as reduction of log10 CFU per thigh at 10 mg/kg, po; format: functional
In short: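 Mouse thigh infection with S. aureus ATCC29213 (MSSA), 10 animals per dosing group. Oral doses were 5, 10, 20, 40 and 80 mg/kg. The read-out was log CFU per thigh after treatment, and the reduction (ΔLogCFU/thigh) was reported.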

Staphylococcus aureus [24] = assay: Antibacterial activity against methicillin-resistant Staphylococcus aureus isolate 0605 in mouse thigh infection model assessed as reduction of log10 CFU per thigh at 40 mg/kg, po; format: functional
Staphylococcus aureus [25] = assay: Antibacterial activity against methicillin-resistant Staphylococcus aureus isolate 0605 in mouse thigh infection model assessed as reduction of log10 CFU per thigh at 80 mg/kg, po; format: functional
Staphylococcus aureus [26] = assay: Antibacterial activity against methicillin-resistant Staphylococcus aureus isolate 0605 in po dosed mouse thigh infection model; format: functional, organism-based; settings: Thigh muscle
[27] = Tmax in po dosed mouse; format: ADME, organism-based; settings: in vivo
[28] = Half life in po dosed rat; format: ADME, organism-based; settings: in vivo
[29] = Tmax in male rat at 5 mg/kg, po; format: ADME, organism-based; design: dose 5 mg/kg, route oral; settings: in vivo
In short: (§3)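 Male and female rats received single oral doses of 5, 15 or 45 mg/kg, with 5 mg/kg iv as a reference arm. Tmax was read from the plasma concentration–time profile for each gender.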

[30] = Tmax in female rat at 5 mg/kg, po; format: ADME, organism-based; design: dose 5 mg/kg, route oral; settings: in vivo; in short: as §3
[31] = Half life in female rat at 5 mg/kg, po; format: ADME, organism-based; design: dose 5 mg/kg, route oral; settings: in vivo
[32] = Half life in male rat at 45 mg/kg, po; format: ADME, organism-based; design: dose 45 mg/kg, route oral; settings: in vivo
[33] = Half life in male rat at 5 mg/kg, iv; format: ADME, organism-based; design: dose 5 mg/kg, route intravenous; settings: in vivo
Rattus norvegicus [34] = assay: Toxicity in rat assessed as mortality at 200 mg/kg, po bid administered for 4 weeks measured on day 14; format: organism-based; design: dose 200 mg/kg, route oral; settings: in vivo, 672 h
In short: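 Rats, 10 per gender per group, given drug orally twice daily at 20, 100 and 200/300 mg/kg/day for 4 weeks, then a 4-week recovery period. The top dose of 200 mg/kg/day was raised to 300 mg/kg/day on day 15. The comparator was dosed the same way at 100 and 200 mg/kg/day. Monitoring covered mortality, body weight, hematology and bone marrow, with blood taken for TK on days 1, 14 and 28.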

L5178Y = assay: Mutagenicity in mouse tk +/- L5178Y cells assessed as increase in gene mutation frequency at 62.5 to 1000 ug/mL in presence of S9 fraction

**Q.** For `O=C1C=CN(c2c(F)cc(N3C[C@H](CNc4ccon4)OC3=O)c(F)c2F)CC1` [CONTEZOLID], which Tmax [1] is on record?
**A.** 120 min

**Q.** And the AUC(0-inf) [2]?
**A.** 59200 ng·h/mL

**Q.** And the Cmax [3]?
**A.** 42300 ng/mL

**Q.** What about the Cmax [4] of the same compound?
**A.** 20600 ng/mL

**Q.** What about the AUC(0-t) at 24 h [5] of the same compound?
**A.** 72900 ng·h/mL

**Q.** And the Cmax [6]?
**A.** 27800 ng/mL

**Q.** What about the Tmax [7] of the same compound?
**A.** 51 min

**Q.** What about the AUC(0-t) at 24 h [8] of the same compound?
**A.** 90400 ng·h/mL

**Q.** What about the Activity (Rattus norvegicus [9]) of the same compound?
**A.** 83.4%

**Q.** And the Activity (Rattus norvegicus [10])?
**A.** 78.8%

**Q.** What about the Activity (Rattus norvegicus [11]) of the same compound?
**A.** 117.6 g/L

**Q.** What about the Activity (Rattus norvegicus [12]) of the same compound?
**A.** 30.6%

**Q.** And the MIC50 [13]?
**A.** 0.25 µg/mL (≈ 0.612 µM)

**Q.** And the MIC90 [13]?
**A.** 0.5 µg/mL (≈ 1.22 µM)

**Q.** What about the MIC50 (Enterococcus faecalis) of the same compound?
**A.** 1 µg/mL (≈ 2.45 µM)

**Q.** And the MIC90 (Enterococcus faecalis)?
**A.** 1 µg/mL (≈ 2.45 µM)

**Q.** What about the MIC50 (Streptococcus pneumoniae [14]) of the same compound?
**A.** 0.5 µg/mL (≈ 1.22 µM)

**Q.** What about the MIC90 (Streptococcus pneumoniae [14]) of the same compound?
**A.** 0.5 µg/mL (≈ 1.22 µM)

**Q.** What about the MIC50 (Streptococcus pyogenes [15]) of the same compound?
**A.** 0.5 µg/mL (≈ 1.22 µM)

**Q.** What about the MIC90 (Streptococcus pyogenes [15]) of the same compound?
**A.** 1 µg/mL (≈ 2.45 µM)

**Q.** And the Ratio (Staphylococcus aureus [16])?
**A.** 2

**Q.** And the MIC (Staphylococcus aureus [17])?
**A.** 2 µg/mL (≈ 4.9 µM)

**Q.** What about the MIC (Streptococcus pneumoniae [18]) of the same compound?
**A.** 1 µg/mL (≈ 2.45 µM)

**Q.** And the MIC (Streptococcus pyogenes [19])?
**A.** 1 µg/mL (≈ 2.45 µM)

**Q.** What about the ED50 (Staphylococcus aureus [20]) of the same compound?
**A.** 12 mg/kg

**Q.** What about the ED50 (Streptococcus pneumoniae [21]) of the same compound?
**A.** 8.1 mg/kg

**Q.** What about the ED50 (Streptococcus pyogenes [22]) of the same compound?
**A.** 8.9 mg/kg

**Q.** And the deltalog10CFU (Staphylococcus aureus [23])?
**A.** 3.29

**Q.** What about the deltalog10CFU (Staphylococcus aureus [24]) of the same compound?
**A.** 4.13

**Q.** And the deltalog10CFU (Staphylococcus aureus [25])?
**A.** 4.53

**Q.** And the Activity (Staphylococcus aureus [26])?
**A.** Dose-dependent effect

**Q.** And the Tmax [27]?
**A.** 30 min

**Q.** What about the half-life [28] of the same compound?
**A.** 90 min

**Q.** What about the Tmax [29] of the same compound?
**A.** 30 min

**Q.** And the Tmax [30]?
**A.** 40.2 min

**Q.** What about the half-life [31] of the same compound?
**A.** 124 min

**Q.** What about the half-life [32] of the same compound?
**A.** 64.2 min

**Q.** What about the half-life [33] of the same compound?
**A.** 59.4 min

**Q.** And the Activity (Rattus norvegicus [34])?
**A.** Toxic

**Q.** And the Activity (L5178Y)?
**A.** Non-toxic
